Common to all, as to settings: stereoisomer not certain
In one test the target is UniProt L7N1Y8. The method in brief: (§1)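 Assay methods differ from source to source, frequently being transient luciferase assays in mammalian cell lines. For each receptor–molecule pair, the label responsive (active) applies when the original authors judged the measured signal statistically different from baseline, and non-responsive (inactive) applies otherwise.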
A further test concerns the target T1, UniProt Q7TQV4.
T1 sequence (whole entry): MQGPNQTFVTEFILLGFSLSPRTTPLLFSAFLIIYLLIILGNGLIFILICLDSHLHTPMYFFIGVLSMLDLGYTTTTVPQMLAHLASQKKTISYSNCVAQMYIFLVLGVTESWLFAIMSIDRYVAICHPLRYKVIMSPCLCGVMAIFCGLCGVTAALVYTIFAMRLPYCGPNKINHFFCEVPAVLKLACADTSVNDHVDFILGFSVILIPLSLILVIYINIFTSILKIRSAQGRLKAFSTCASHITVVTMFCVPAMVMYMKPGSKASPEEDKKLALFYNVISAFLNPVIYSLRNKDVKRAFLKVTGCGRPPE
The method in brief:
as §1

The next test addresses T2, UniProt L7MU75.
T2 sequence (whole entry): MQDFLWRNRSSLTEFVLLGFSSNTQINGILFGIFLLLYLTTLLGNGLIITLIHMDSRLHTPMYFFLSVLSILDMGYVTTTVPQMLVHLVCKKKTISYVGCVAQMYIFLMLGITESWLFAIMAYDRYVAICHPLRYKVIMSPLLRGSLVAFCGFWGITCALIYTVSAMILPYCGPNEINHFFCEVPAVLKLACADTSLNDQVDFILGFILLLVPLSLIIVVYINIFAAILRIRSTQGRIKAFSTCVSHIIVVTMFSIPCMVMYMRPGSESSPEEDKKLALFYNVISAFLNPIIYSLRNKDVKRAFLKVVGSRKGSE
The method in brief: as §1

The target of a further test is T3, UniProt L7N210.
T3 sequence (whole entry): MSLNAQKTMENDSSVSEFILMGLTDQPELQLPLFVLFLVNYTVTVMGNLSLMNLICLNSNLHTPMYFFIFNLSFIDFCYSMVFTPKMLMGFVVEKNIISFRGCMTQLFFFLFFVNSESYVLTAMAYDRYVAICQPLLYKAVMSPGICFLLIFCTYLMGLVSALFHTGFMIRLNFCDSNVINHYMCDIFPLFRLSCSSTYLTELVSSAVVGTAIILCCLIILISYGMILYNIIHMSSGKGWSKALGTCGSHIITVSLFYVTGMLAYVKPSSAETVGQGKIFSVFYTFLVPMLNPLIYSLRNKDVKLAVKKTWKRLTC
The method in brief: as §1

The target of the next test is T4, UniProt Q3KPB0.
T4 sequence (whole entry): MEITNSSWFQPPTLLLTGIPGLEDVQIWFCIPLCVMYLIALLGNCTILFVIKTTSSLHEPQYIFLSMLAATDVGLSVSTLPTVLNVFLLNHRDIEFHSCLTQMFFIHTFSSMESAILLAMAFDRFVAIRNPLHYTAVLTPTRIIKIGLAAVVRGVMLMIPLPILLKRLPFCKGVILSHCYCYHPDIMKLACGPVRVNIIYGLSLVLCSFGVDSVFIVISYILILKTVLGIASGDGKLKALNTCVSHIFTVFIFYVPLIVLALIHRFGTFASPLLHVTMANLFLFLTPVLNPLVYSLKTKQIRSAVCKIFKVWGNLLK
The method in brief: as §1

The target of the next test is T5, UniProt Q3U0P3.
T5 sequence (whole entry): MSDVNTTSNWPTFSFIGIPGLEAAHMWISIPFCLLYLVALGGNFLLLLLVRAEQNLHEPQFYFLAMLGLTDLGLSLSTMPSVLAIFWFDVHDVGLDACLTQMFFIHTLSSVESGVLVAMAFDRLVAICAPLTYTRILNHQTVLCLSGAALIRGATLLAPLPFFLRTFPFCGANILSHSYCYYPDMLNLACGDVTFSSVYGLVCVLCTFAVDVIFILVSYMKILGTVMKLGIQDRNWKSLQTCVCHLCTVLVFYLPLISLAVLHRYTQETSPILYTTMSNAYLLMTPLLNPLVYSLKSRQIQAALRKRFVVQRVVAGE
The method in brief: as §1

Another test addresses T6, UniProt Q7TQU8.
T6 sequence (whole entry): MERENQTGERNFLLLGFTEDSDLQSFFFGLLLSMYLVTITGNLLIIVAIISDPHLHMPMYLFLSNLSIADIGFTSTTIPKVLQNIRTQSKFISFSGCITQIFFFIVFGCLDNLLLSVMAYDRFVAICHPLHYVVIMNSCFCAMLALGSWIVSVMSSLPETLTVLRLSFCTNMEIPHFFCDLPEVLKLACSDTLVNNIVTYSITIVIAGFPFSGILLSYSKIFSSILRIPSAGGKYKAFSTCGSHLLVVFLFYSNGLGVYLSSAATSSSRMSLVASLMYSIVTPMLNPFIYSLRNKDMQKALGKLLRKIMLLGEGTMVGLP
The procedure, abridged:
as §1

Chain of UniProt L7N1Y8 (L7N1Y8 as listed by the source): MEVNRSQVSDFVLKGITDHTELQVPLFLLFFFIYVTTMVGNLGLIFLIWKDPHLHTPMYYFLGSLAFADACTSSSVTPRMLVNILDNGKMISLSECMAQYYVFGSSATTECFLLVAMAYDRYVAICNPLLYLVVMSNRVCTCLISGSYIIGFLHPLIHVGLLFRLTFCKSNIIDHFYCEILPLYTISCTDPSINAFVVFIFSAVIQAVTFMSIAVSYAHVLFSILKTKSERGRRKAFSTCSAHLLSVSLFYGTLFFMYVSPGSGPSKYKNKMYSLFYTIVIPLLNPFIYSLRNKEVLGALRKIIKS

For the molecule `O=c1ccc2ccccc2o1`, the “odorant receptor agonist call” value with UniProt L7N1Y8 and in the test with UniProt Q7TQV4 was “active” each time.
Turning to `CC(C)=C1CCC(C)CC1=O` (configuration not stated), the “odorant receptor agonist call” value with UniProt L7MU75, in the test with UniProt L7N210, with UniProt Q3KPB0, with UniProt Q3U0P3 and in the test with UniProt Q7TQU8 was “inactive” throughout.
As to `CC=CC(=O)C1=C(C)CCCC1(C)C`, the “odorant receptor agonist call” value with UniProt L7MU75, in the test with UniProt L7N210, with UniProt Q3KPB0, with UniProt Q3U0P3 and with UniProt Q7TQU8 was “inactive” each time.
Consider `CCCCCCCCCC=CC=O`, for which the “odorant receptor agonist call” value in the test with UniProt L7MU75, with UniProt L7N210, in the test with UniProt Q3KPB0, with UniProt Q3U0P3 and in the test with UniProt Q7TQU8 was “inactive” throughout.
In the case of `CCCCCOC(=O)CCC`, the “odorant receptor agonist call” value with UniProt L7MU75, with UniProt L7N210, with UniProt Q3KPB0, with UniProt Q3U0P3 and in the test with UniProt Q7TQU8 was “inactive” each time.
Take `CCCCCCCCOC=O`: the “odorant receptor agonist call” value in the test with UniProt L7MU75, with UniProt L7N210, in the test with UniProt Q3KPB0, with UniProt Q3U0P3 and with UniProt Q7TQU8 was “inactive” each time.
Take `CC1CCC(C(C)C)C(=O)C1` (configuration not stated): the “odorant receptor agonist call” value in the test with UniProt L7MU75, with UniProt L7N210, with UniProt Q3KPB0, in the test with UniProt Q3U0P3 and with UniProt Q7TQU8 was “inactive” each time.
Turning to `O=C(O)C1CCC1`, the “odorant receptor agonist call” value in the test with UniProt L7MU75, with UniProt L7N210, with UniProt Q3KPB0, in the test with UniProt Q3U0P3 and in the test with UniProt Q7TQU8 was “inactive” each time.
With `CC(C)CCN`, the “odorant receptor agonist call” value with UniProt L7MU75, in the test with UniProt L7N210, with UniProt Q3KPB0, with UniProt Q3U0P3 and in the test with UniProt Q7TQU8 was “inactive” throughout.
With `Cc1occc1SSc1ccoc1C`, the “odorant receptor agonist call” value in the test with UniProt L7MU75, with UniProt L7N210, with UniProt Q3KPB0 and in the test with UniProt Q3U0P3 was “inactive” in each case. Besides, in the test with UniProt Q7TQU8, the “odorant receptor agonist call” value was “active”.
`CC(=O)OC1(C)CCC23CC1C(C)(C)C2CCC3C` (configuration not stated): the “odorant receptor agonist call” value with UniProt L7MU75, with UniProt L7N210 and with UniProt Q3KPB0 was “inactive” in each case. Also, the “odorant receptor agonist call” value with UniProt Q3U0P3 and with UniProt Q7TQU8 was “active” each time.
`C1CCOC1`: the “odorant receptor agonist call” value with UniProt L7MU75, in the test with UniProt L7N210, with UniProt Q3KPB0, with UniProt Q3U0P3 and with UniProt Q7TQU8 was “inactive” each time.
Consider `CCCCCOC(=O)CC`, for which the “odorant receptor agonist call” value with UniProt L7MU75, with UniProt L7N210, in the test with UniProt Q3KPB0, with UniProt Q3U0P3 and in the test with UniProt Q7TQU8 was “inactive” throughout.
For `CC(=O)C=CC1=C(C)CCCC1(C)C`, the “odorant receptor agonist call” value with UniProt L7MU75, with UniProt L7N210, with UniProt Q3KPB0, with UniProt Q3U0P3 and in the test with UniProt Q7TQU8 was “inactive” in each case.
As to `OCCc1ccccc1`, the “odorant receptor agonist call” value with UniProt L7MU75, with UniProt L7N210, in the test with UniProt Q3KPB0, with UniProt Q3U0P3 and in the test with UniProt Q7TQU8 was “inactive” throughout.
On to `CCN(CC)CC`, for which the “odorant receptor agonist call” value with UniProt L7MU75, with UniProt L7N210, with UniProt Q3KPB0, with UniProt Q3U0P3 and with UniProt Q7TQU8 was “inactive” in each case.
`CCCCCCCCCCOC(C)=O`: the “odorant receptor agonist call” value in the test with UniProt L7MU75, with UniProt L7N210, in the test with UniProt Q3KPB0, with UniProt Q3U0P3 and with UniProt Q7TQU8 was “inactive” in each case.
With `CCCC=O`, the “odorant receptor agonist call” value with UniProt L7MU75, in the test with UniProt L7N210, with UniProt Q3KPB0, in the test with UniProt Q3U0P3 and with UniProt Q7TQU8 was “inactive” throughout.
`C=C1C2CCC(C2)C1(C)C` (configuration not stated): the “odorant receptor agonist call” value with UniProt L7MU75, with UniProt L7N210, in the test with UniProt Q3KPB0, with UniProt Q3U0P3 and in the test with UniProt Q7TQU8 was “inactive” throughout.
For `C=C(C)C1CCC(C)C(O)C1` (configuration not stated), the “odorant receptor agonist call” value with UniProt L7MU75, with UniProt L7N210, with UniProt Q3KPB0, in the test with UniProt Q3U0P3 and with UniProt Q7TQU8 was “inactive” in each case.
Take `COc1nccnc1C`: in the test with UniProt L7MU75, the “odorant receptor agonist call” value was “active”. The “odorant receptor agonist call” value with UniProt L7N210, with UniProt Q3KPB0, with UniProt Q3U0P3 and in the test with UniProt Q7TQU8 was “inactive” throughout.
As for `CCCCCCC(=O)OCCCC`, the “odorant receptor agonist call” value with UniProt L7MU75, in the test with UniProt L7N210, with UniProt Q3KPB0, with UniProt Q3U0P3 and with UniProt Q7TQU8 was “inactive” each time.
With `CC=C(C)C=O`, the “odorant receptor agonist call” value with UniProt L7MU75, in the test with UniProt L7N210, with UniProt Q3KPB0, with UniProt Q3U0P3 and with UniProt Q7TQU8 was “inactive” in each case.
As to `CCCCCCC=CC=O`, the “odorant receptor agonist call” value with UniProt L7MU75, in the test with UniProt L7N210, in the test with UniProt Q3KPB0, with UniProt Q3U0P3 and in the test with UniProt Q7TQU8 was “inactive” throughout.
For `C=C(C)C1CCC2(C)OC2C1` (configuration not stated), the “odorant receptor agonist call” value with UniProt L7MU75, in the test with UniProt L7N210, in the test with UniProt Q3KPB0, with UniProt Q3U0P3 and in the test with UniProt Q7TQU8 was “inactive” throughout.
